Structures are written as SMILES. Values after ≈ are worked out from the molar mass of the structure shown.

Tested on in the first series: not listed separately
Put plainly: Half life was reported. The class given is ADME.
Details: not given
In a few lines: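 Simulated stomach acid stability: compound at 1 mg/mL in 0.01 N HCl, pH 2.0, sealed, 37 °C. Acetal-type compounds sampled at 0–1400 min; non-acetal-type at 2–14 days. Remaining drug quantified by reverse-phase C-18 HPLC (ammonium acetate/acetonitrile, internal standard). Half-life from pseudo-first-order disappearance.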
The compound `CCCC[C@H]1O[C@@H]2O[C@]3(C)CC[C@H]4[C@H](C)CC[C@@H]([C@H]1C)[C@@]24OO3` had a half-life of 187 h.
`C[C@H]1[C@@H](CCc2ccc(C(=O)O)cc2)O[C@@H]2O[C@]3(C)CC[C@H]4[C@H](C)CC[C@@H]1[C@@]24OO3` had a half-life of 259 h. The half-life values of the last two compounds are within 1.5-fold of each other.
On the same count and under the same terms, the figure for `C[C@@H]1[C@H](OCc2ccc(C(=O)O)cc2)O[C@@H]2O[C@@]3(C)CC[C@@H]4[C@@H](C)CC[C@@H]1[C@]24OO3` [ARTELINIC ACID] is 13.1 h; for `CCO[C@H]1O[C@@H]2O[C@@]3(C)CC[C@H]4[C@H](C)CC[C@@H]([C@H]1C)[C@@]24OO3` [ARTEMOTIL] it is 11 h; for `C[C@@H]1CC[C@H]2[C@@H](C)CO[C@@H]3O[C@]4(C)CC[C@@H]1[C@]32OO4` [DEOXOARTEMISININ] it is 245 h.

The test system of another series is Plasmodium falciparum. Nature of the series: In vitro antimalarial activity against chloroquine-resistant Plasmodium falciparum K1. The class given is functional. The conditions noted are these: read-out: ED50 (the source's name). Put shortly: (§1)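 Asexual P. falciparum (3D7 or K1) in A+ erythrocytes, RPMI 1640, 5% hematocrit, 37 °C, 5% CO2. Synchronized ring stages at 1% parasitemia. Triplicate 3-fold dilutions from a final top concentration of 30 µg/mL. 24 h incubation, then [3H]-hypoxanthine (0.1 µCi/well) for a further 24 h. Incorporation read by scintillation counting; ED50 from curve fitting.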
For the compound `C[C@H]1[C@@H](CCc2ccc(C(=O)O)cc2)O[C@@H]2O[C@]3(C)CC[C@H]4[C@H](C)CC[C@@H]1[C@@]24OO3`, the EC50 is 0.6 ng/mL (≈ 1.44 nM).
For `C[C@@H]1[C@H](OCc2ccc(C(=O)O)cc2)O[C@@H]2O[C@@]3(C)CC[C@@H]4[C@@H](C)CC[C@@H]1[C@]24OO3` [ARTELINIC ACID], the EC50 came out at 1.4 ng/mL (≈ 3.35 nM).
With `C[C@@H]1CC[C@H]2[C@@H](C)C(=O)O[C@@H]3O[C@@]4(C)CC[C@@H]1[C@]32OO4` [ARTEMISININ], the EC50 is 0.7 ng/mL (≈ 2.48 nM).
Consider `CCO[C@H]1O[C@@H]2O[C@@]3(C)CC[C@H]4[C@H](C)CC[C@@H]([C@H]1C)[C@@]24OO3` [ARTEMOTIL], for which the EC50 was 0.9 ng/mL (≈ 2.88 nM).
For the compound `C[C@H]1[C@H](OC(=O)CCC(=O)O)O[C@@H]2O[C@@]3(C)CC[C@H]4[C@H](C)CC[C@@H]1[C@@]24OO3` [ARTESUNATE], the EC50 came out at 0.6 ng/mL (≈ 1.56 nM).
For the compound `CCN(CC)CCCC(C)Nc1ccnc2cc(Cl)ccc12` (stereo not drawn) [CHLOROQUINE], the EC50 turned out to be 220 ng/mL (≈ 688 nM).

The test system of the next series is Plasmodium falciparum. Nature of the series: In vitro antimalarial activity against chloroquine-sensitive Plasmodium falciparum 3D7. The class given is functional. Conditions: read-out: ED50 (the source's name). Put shortly: as §1
On to `C[C@H]1[C@@H](CCc2ccc(C(=O)O)cc2)O[C@@H]2O[C@]3(C)CC[C@H]4[C@H](C)CC[C@@H]1[C@@]24OO3`, for which the EC50 is 1.1 ng/mL (≈ 2.64 nM).
In the case of `C[C@@H]1[C@H](OCc2ccc(C(=O)O)cc2)O[C@@H]2O[C@@]3(C)CC[C@@H]4[C@@H](C)CC[C@@H]1[C@]24OO3` [ARTELINIC ACID], the EC50 came out at 4 ng/mL (≈ 9.56 nM).
On the same count and under the same terms, the figure for `C[C@@H]1CC[C@H]2[C@@H](C)C(=O)O[C@@H]3O[C@@]4(C)CC[C@@H]1[C@]32OO4` [ARTEMISININ] is 2.9 ng/mL (≈ 10.3 nM); for `CCO[C@H]1O[C@@H]2O[C@@]3(C)CC[C@H]4[C@H](C)CC[C@@H]([C@H]1C)[C@@]24OO3` [ARTEMOTIL] it is 0.2 ng/mL (≈ 0.64 nM); for `C[C@H]1[C@H](OC(=O)CCC(=O)O)O[C@@H]2O[C@@]3(C)CC[C@H]4[C@H](C)CC[C@@H]1[C@@]24OO3` [ARTESUNATE] it is 0.2 ng/mL (≈ 0.52 nM).
`CCN(CC)CCCC(C)Nc1ccnc2cc(Cl)ccc12` (stereo not drawn) [CHLOROQUINE]: the EC50 turned out to be 8 ng/mL (≈ 25 nM).

The next series has as its system Mus musculus. Nature of the series: Percent of infected erythrocytes in Blood schizonticidal activity against Plasmodium chabaudi in mice at a concentration of 10 mg/kg/day on day 5. The class given is functional.
Details: not given
In a few lines:
(§2)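 Female BALB/c mice (18–20 g, SPF), groups of five, infected iv on day 1 with 1 × 10^7 P. chabaudi ANKA-infected erythrocytes. Dosing ip began 2 h post-inoculation, once daily for 4 days, at 10 mg/kg/day in 10% DMSO/PBS. On day 5, Giemsa-stained smears; ≥1000 red cells counted; % infected erythrocytes per mouse, compared with controls.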
In turn, `C[C@H]1[C@@H](CCc2ccc(C(=O)O)cc2)O[C@@H]2O[C@]3(C)CC[C@H]4[C@H](C)CC[C@@H]1[C@@]24OO3` had an Infected erythrocytes of 0.3%.
On to `CCN(CC)CCCC(C)Nc1ccnc2cc(Cl)ccc12` (stereo not drawn) [CHLOROQUINE], for which the Infected erythrocytes came to 81.3%.

The test system of a further series is Mus musculus. Nature of the series: Percent of infected erythrocytes in Blood schizonticidal activity against Plasmodium chabaudi in mice at a concentration of 10 mg/kg/day on day 1. The class given is functional.
Details: not given
Put shortly:
as §2
`C[C@H]1[C@@H](CCc2ccc(C(=O)O)cc2)O[C@@H]2O[C@]3(C)CC[C@H]4[C@H](C)CC[C@@H]1[C@@]24OO3`: the Infected erythrocytes amounted to 0.5%.
`CCN(CC)CCCC(C)Nc1ccnc2cc(Cl)ccc12` (stereo not drawn) [CHLOROQUINE] displayed an Infected erythrocytes of 65%.

Another series deals with Mus musculus. Put plainly: Percent of infected erythrocytes in Blood schizonticidal activity against Plasmodium chabaudi in mice at a concentration of 10 mg/kg/day on day 2. It counts as functional.
Details: not given
Regarding `C[C@H]1[C@@H](CCc2ccc(C(=O)O)cc2)O[C@@H]2O[C@]3(C)CC[C@H]4[C@H](C)CC[C@@H]1[C@@]24OO3`, the Infected erythrocytes is 0.5%.
On the same count and under the same terms, then `CCN(CC)CCCC(C)Nc1ccnc2cc(Cl)ccc12` (stereo not drawn) [CHLOROQUINE], with 71.3%.

The next series relates to Mus musculus. Put plainly: Percent of infected erythrocytes in Blood schizonticidal activity against Plasmodium chabaudi in mice at a concentration of 10 mg/kg/day on day 3.
Details: not given
It counts as functional.
The compound `C[C@H]1[C@@H](CCc2ccc(C(=O)O)cc2)O[C@@H]2O[C@]3(C)CC[C@H]4[C@H](C)CC[C@@H]1[C@@]24OO3` returned an Infected erythrocytes of 2.9%.
`CCN(CC)CCCC(C)Nc1ccnc2cc(Cl)ccc12` (stereo not drawn) [CHLOROQUINE] yielded an Infected erythrocytes of 62.1%.

Another series deals with Mus musculus. Put plainly: Percent of infected erythrocytes in Blood schizonticidal activity against Plasmodium chabaudi in mice at a concentration of 10 mg/kg/day on day 4. The class given is functional.
Details: not given
In a few lines: as §2
In turn, `C[C@H]1[C@@H](CCc2ccc(C(=O)O)cc2)O[C@@H]2O[C@]3(C)CC[C@H]4[C@H](C)CC[C@@H]1[C@@]24OO3` returned an Infected erythrocytes of 0.5%.
Compound `CCN(CC)CCCC(C)Nc1ccnc2cc(Cl)ccc12` (stereo not drawn) [CHLOROQUINE] registered an Infected erythrocytes of 82.4%.

Another series deals with Mus musculus. Nature of the series: In vivo antimalarial activity against Plasmodium chabaudi in mice (Mus musculus) and its survival was reported. It counts as functional.
Details: not given
`C[C@H]1[C@@H](CCc2ccc(C(=O)O)cc2)O[C@@H]2O[C@]3(C)CC[C@H]4[C@H](C)CC[C@@H]1[C@@]24OO3` came in with a Survival of 5.
As to `CCO[C@H]1O[C@@H]2O[C@@]3(C)CC[C@H]4[C@H](C)CC[C@@H]([C@H]1C)[C@@]24OO3` [ARTEMOTIL], the Survival amounted to 3.
Compound `CCN(CC)CCCC(C)Nc1ccnc2cc(Cl)ccc12` (stereo not drawn) [CHLOROQUINE] had a Survival of 0.

Another series concerns Mus musculus. Put plainly: In vivo antimalarial activity against Plasmodium chabaudi in mice (Mus musculus) and its survival rate reported.
Details: not given
It counts as functional.
For the compound `C[C@H]1[C@@H](CCc2ccc(C(=O)O)cc2)O[C@@H]2O[C@]3(C)CC[C@H]4[C@H](C)CC[C@@H]1[C@@]24OO3`, the Survival rate is 100%.
As to `CCO[C@H]1O[C@@H]2O[C@@]3(C)CC[C@H]4[C@H](C)CC[C@@H]([C@H]1C)[C@@]24OO3` [ARTEMOTIL], the Survival rate stood at 60%.
As to `CCN(CC)CCCC(C)Nc1ccnc2cc(Cl)ccc12` (stereo not drawn) [CHLOROQUINE], the Survival rate is on record as 0%.

As usually defined, the half-life is the time needed for the level to fall by half in the phase considered.

(Values after ChEMBL document CHEMBL1135606, “Synthesis, stability, and antimalarial activity of new hydrolytically stable and water-soluble (+)-deoxoartelinic acid” (J Med Chem, 2002).)
